Sampled rows, rich in hits. Any-hit rate of the full collection: about 9.6%.
Lmaj promast: Leishmania major promastigote growth inhibition; Leishmania major promastigotes, resazurin fluorescence viability; inhibition, % at 10 µM; 9% of 200,000 active; in the data active = inhibition above about 50%;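 also: promastigotes grown with compound for 44 hours at 28 °C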
APP 5UTR inh: APP translation inhibition. SH-SY5Y APP 5'UTR-luciferase reporter, luminescence. inhibition, % at 2 µM. 0.82% of 190,000 active. AID 1285;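 active = inhibition above a set limit, derived from the sample mean plus 3 SD, cut at about 45% in these data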
Ba/F3 V617F tox: reduce viability of Ba/F3 cells dependent on JAK2V617F; Ba/F3 EpoR-JAK2V617F viability, ATP luminescence; inhibition, % at 5.6 µM; 1.1% of 220,000 active; AID 1446;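 active = inhibition above the campaign mean plus 3 SD over all tested compounds, cut at about 24% in these data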;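 also: cytokine-independent growth of Ba/F3 cells driven by EpoR plus mutant JAK2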
b-catenin transl: alters nuclear translocation of beta-catenin in HeLa cells; AID 1665; nuclear translocation activity, % at 5 µM; 0.3% of 190,000 active; immunofluorescence imaging;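 active = nuclear translocation activity above 50% at 5 µM, with a well cell count of 50 or more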;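 also: per-cell ratio of nuclear to cytoplasmic median beta-catenin stain intensity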
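Signal – beta-catenin immunofluorescence imaging with DAPI · Test system – human HeLa cell line · Dosing – 5 µM primary single dose, 0.1% DMSO, 0.02–20 µM confirmation series · Measure – % activation, nuclear-to-cytoplasmic median beta-catenin signal ratio per cell · Incubation – 24 h compound exposure at 37°C, 5% CO2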
BaF3 parental: parental Ba/F3 viability inhibition as JAK2V617F counter-screen; CellTiter-Glo ATP luminescence; inhibition, % at 5.6 µM; 1.1% of 220,000 active; AID 1486;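 active = inhibition above a per-campaign cutoff, the mean inhibition of all tested compounds plus 3 SD, cut at about 27% in these data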
MT stabilize HCS: stabilizes microtubules in HeLa cells; % tubulin-high responders, % at 10 µM; HeLa tubulin immunostaining HCS, 24 h; share of cells brighter than vehicle mean+2SD; 0.83% of 200,000 active;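 active = plate Z-score above 3 for both tubulin-high and condensed-nucleus cell shares, with cell loss under 80%, at 10 µM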;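 also: anti alpha tubulin signal scored within the nucleus-defined area of each cell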
Numbers stand for hits; . = inactive; / = not tested or not shown.

SMILES | Lmaj promast | APP 5UTR inh | Ba/F3 V617F tox | b-catenin transl | BaF3 parental | MT stabilize HCS
CN(Cc1ccccc1)C(=O)c1oc(=O)c2ccccc2c1-c1ccccc1 | 55.2 | . | . | . | . | .
COc1cccc(/C=N/NC(=O)c2ccccc2)c1OS(=O)(=O)c1ccccc1 | 92 | . | . | / | . | .
Cc1ccc(C2(c3noc(CN(C)CC4CCCCO4)n3)CCCC2)cc1 (stereo not drawn) | . | . | . | . | . | .
O=[N+]([O-])c1cc2c(c(CSc3ncccn3)c1)OCOC2 | . | . | . | . | . | .
c1ccc(OCCCN2CCCC2)cc1 | . | . | . | / | . | .
COc1ccc(-c2nnc(SCC(=O)Nc3sc4c(c3C#N)CCCC4)n2-c2ccccc2)cc1 | . | . | . | . | . | 20.1
COc1ccccc1/C=C/C=c1\sc2nc(=O)c(Cc3ccccc3)nn2c1=O | / | / | . | . | . | /
CC1=C(CC/C(C)=N/NC(N)=S)C(C)(C)CCC1 | 100 | . | . | . | . | .
CCOC(=O)C1=C(C)NC(C)=C(C(=O)OC)C1c1cccc([N+](=O)[O-])c1 (stereo not drawn) | . | . | . | . | . | .
COc1cc(/C=C(\C#N)C(=O)NCC2CCCO2)ccc1OC(C)C (stereo not drawn) | 79 | . | . | . | . | .
CN(C)/C=C(/C(=O)c1ccc(Cl)cc1)n1cncn1 | . | . | . | . | . | .
Cc1cccc(Cn2ncc(Cl)c(Cl)c2=O)c1 | 62 | / | . | . | . | .
C/C(=N/Nc1cc(-c2ccccc2)nc(-c2ccccc2)n1)c1ccc(O)cc1 | 89.3 | . | . | . | . | .
O=S(=O)(Nc1ccccc1N1CCCCC1)c1ccc(F)cc1 | / | / | . | . | . | /
Cc1ccc(OCCOCCN2CCN(C)CC2)c([N+](=O)[O-])c1 | . | . | . | . | . | .
N#C/C(=C\c1ccc(Cl)c([N+](=O)[O-])c1)c1ccccn1 | . | . | . | 80 | . | .
Cc1ccc([N+](=O)[O-])cc1S(=O)(=O)NCCc1c(C)[nH]c2c(C)cccc12 | 66 | . | . | . | . | .
COCCNC(=O)C1CCCN(S(=O)(=O)c2c(C)noc2/C=C/c2cccs2)C1 (stereo not drawn) | / | / | . | . | . | /
COc1ccc(/C=N/NC(=O)CCSc2nc3ccccc3s2)cc1 | . | . | . | 131 | . | 29
CCN(CC)C(=S)Nc1c(C)n(C)n(-c2ccccc2)c1=O | . | . | . | . | . | .
CN(C)c1cccc(/C=C(\C#N)c2ccccc2)c1 | / | / | 81 | . | 76 | /
N=c1ncn(Cc2ccccc2)c2nc(SCCOc3ccccc3)[nH]c12 | . | . | . | . | . | .
CC(C)NC(=O)NC(=O)COc1cccc2c1OC(C)(C)C2 | . | . | . | . | . | .
Clc1ccc2c(NNc3ccccc3Cl)ccnc2c1 | . | . | . | . | . | .
O=C(CCS(=O)(=O)c1ccccc1)Nc1nc(-c2cccs2)cs1 | 50 | . | . | . | . | .
SMILES | Lmaj promast | APP 5UTR inh | Ba/F3 V617F tox | b-catenin transl | BaF3 parental | MT stabilize HCS
CCCCCc1ccc(OCCCC[n+]2cccc(C)c2)c(CCCCC)c1 | 101 | . | 102 | . | 95 | 56
C/C(=N\Nc1nc(-c2ccccn2)nc2ccccc12)c1ccc(F)cc1 | / | / | . | . | . | /
Cc1ccc(C(=O)Oc2cccnc2)cc1[N+](=O)[O-] | . | . | . | . | . | .
Cc1ccc(NC(=O)c2cc(C(=O)c3cc(Cl)ccc3O)cn(-c3ccc(C)cc3)c2=O)cc1 | 99 | . | . | / | . | .
CCOC(=O)c1oc2ccc(S(=O)(=O)n3nc(-c4ccc(C)cc4)cc3N)cc2c1C | 91 | . | . | / | . | .
Cc1cc(-c2ccccc2)nc(N2CCC(C(=O)NCC3CCCCC3)CC2)n1 | . | . | . | / | . | .
COc1ccc([N+](=O)[O-])cc1NC(=O)Cc1ccc(C)cc1 | 58 | . | . | . | . | .
CC1=CC(C)C(C[N+]2(C)CCCCC2)C(C)C1 (stereo not drawn) | . | . | 39 | . | 61 | .
COc1ccc(-c2nnc(Nc3ccc(OC)c(C(=O)N4CCCCC4)c3)c3ccccc23)cc1 | 53.0 | . | . | . | . | .
Cc1cccc(C)c1Nc1nnc(SCc2cc([N+](=O)[O-])cc3c2OCOC3)s1 | . | 47.6 | . | / | . | .
COc1cccc(N2CCN(c3ncnc4c3[nH]c3ccccc34)CC2C)c1 (stereo not drawn) | 90.3 | . | . | . | . | .

Assay outcomes: PubChem, several laboratories
